The record followed here is ChEMBL document CHEMBL1123531, “1,2-bis(arylsulfonyl)hydrazines. 2. The influence of arylsulfonyl and aralkylsulfonyl substituents on antitumor and alkylating activity” (1986).

Assay [1] can be described thus: Compound was evaluated for relative alkylating activity.
Assay [2] relates to Mus musculus. Kind of assay: Compound was evaluated for the antitumor activity as average change in body weight against L1210 leukemia in mice 150 mg/kg dose. Format: functional. In short, it runs like this:
(§1)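 CDF1 mice carrying ip L1210 ascites (10^5 cells), dosed ip daily for 6 consecutive days starting 24 h after implant, in Tween 80/isotonic saline suspension. Five mice per group. Toxicity taken as mean percent body weight change from start to end of therapy.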

Assay [3] concerns Mus musculus. Nature of the assay: Compound was evaluated for the antitumor activity as average change in body weight against L1210 leukemia in mice 100 mg/kg dose. Format: functional. In short, it runs like this: as §1
The test system of assay [4] is Mus musculus. Kind of assay: Compound was evaluated for the antitumor activity as average change in body weight against L1210 leukemia in mice at 50 mg/kg dose. Format: functional. In short, it runs like this: as §1
Assay [5] has as its system Mus musculus. Nature of the assay: Compound was evaluated for the antitumor activity against L1210 leukemia in mice at 50 mg/kg dose. Format: functional. In short, it runs like this: (§2)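 L1210 ascites leukemia serially passaged in CDF1 mice; 10^5 cells implanted ip. Compounds homogenized in drops of 20% aqueous Tween 80, brought to volume with isotonic saline, given ip as fine suspensions once daily for 6 consecutive days starting 24 h after implantation. Five mice per group; vehicle controls. Endpoint: % T/C = mean survival treated/control × 100; body-weight change tracked toxicity.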

The species named for assay [6] is Mus musculus. Kind of assay: Compound was evaluated for the antineoplastic activity against L1210 leukemia in mice. Format: functional. In short, it runs like this:
(§3)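 CDF1 mice, 10^5 L1210 ascites cells implanted ip (from 7-day donor tumors, saline-diluted). Dosed ip once daily for 6 days from 24 h post-implant, 50-150 mg/kg, as Tween 80/saline suspension. Five mice per group, vehicle-treated controls. Read-out: % T/C, mean survival of treated/control ×100.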

Assay [7] deals with Mus musculus. Kind of assay: Compound was evaluated for the antitumor activity as average change in body weight against L1210 leukemia in mice at 100 mg/kg dose. Format: functional. In short, it runs like this: as §1
Assay [8] has as its system Mus musculus. Nature of the assay: (§4) Compound was evaluated for the antitumor activity against L1210 leukemia in mice at 100 mg/kg dose. Format: functional. In a few lines: as §3
Assay [9] concerns Mus musculus. Nature of the assay: Compound was evaluated for the antitumor activity against L1210 leukemia in mice at 150 mg/kg dose. Format: functional. In short, it runs like this: as §2
For assay [10], the system named is Mus musculus. Kind of assay: Compound was evaluated for the antitumor activity as average change in body weight against L1210 leukemia in mice at 150 mg/kg dose. Format: functional. In a few lines:
as §1

Assay [11] has as its system Mus musculus. Described as §4. Format: functional. In a few lines:
as §2
This is another data set of the same source.

“And” between values parts separate entries of the source, which are not always exact repeats. Equal entries are not always repeated.

`O=S(=O)(NNS(=O)(=O)c1ccccc1)c1ccccc1`: the Relative activity in assay [1] is 0.
Regarding `Cc1ccc(S(=O)(=O)NN(C)S(=O)(=O)c2ccc(C)cc2)cc1`, the Relative activity in assay [1] is 100.
The same measure, in the same setting: to `Cc1ccc(S(=O)(=O)N(C)NS(=O)(=O)Cc2ccccc2)cc1` belongs 136.
In assay [1], `Cc1ccc(S(=O)(=O)N(C)NS(=O)(=O)c2ccccc2)cc1` showed a Relative activity of 112. Besides, the “Average change in weight” value is recorded as -1.7% with Mus musculus [2], 5.4% in the assay with Mus musculus [3] and 2% in the assay with Mus musculus [4]. For the same compound, in the assay on Mus musculus [5], the Average survival time was found to be 15 days. In addition, in the assay with Mus musculus [5], the T/C – broadly, the ratio of treated to control – is listed as 162%. In addition, in the assay listed under Mus musculus [6], the “Max T/C” value is 162%.
With `COc1ccc(S(=O)(=O)NN(C)S(=O)(=O)c2ccc(C)cc2)cc1`, the “Average change in weight” value came to 7.8% in the assay with Mus musculus [7], 7.7% in the assay with Mus musculus [4] and 2.9% in the assay on Mus musculus [10]. For the same compound, the Relative activity in assay [1] was determined as 91. For the same compound, the results for the T/C with Mus musculus [8], in the assay with Mus musculus [5] and in the assay with Mus musculus [9] were 162%, 116% and 143%, respectively. In addition, in the assay on Mus musculus [5] (50 mg/kg), the Average survival time is 15 days and 13.2 days. Also, the “Max T/C” value in the assay listed under Mus musculus [6] amounted to 162%.
`CN(NC(=O)c1ccccc1)C(=O)c1ccccc1` had a Relative activity in assay [1] of 10. Moreover, the “Max T/C” value in the assay filed under Mus musculus [6] is 97%.
With `COc1ccc(S(=O)(=O)N(C)NS(=O)(=O)c2ccc(C)cc2)cc1`, the results for the “Average change in weight” value with Mus musculus [7], in the assay with Mus musculus [4] and with Mus musculus [10] were 14.8%, 12.6% and 9.8%, respectively. The compound further showed a Relative activity in assay [1] of 85. Moreover, the “Max T/C” value in the assay listed under Mus musculus [6] is 113%.
On to `CN(NS(=O)(=O)c1ccc(Cl)cc1)S(=O)(=O)c1ccc(Cl)cc1`, for which the Relative activity in [1] is reported as 190.
`Cc1ccc(S(=O)(=O)NN(C)S(=O)(=O)c2ccc(Cl)cc2)cc1`: the “Average change in weight” value in the assay with Mus musculus [7] is listed as 5.5%; in the assay on Mus musculus [4] it was 5.1%; with Mus musculus [10] it was -4.6%. The same compound registered a Relative activity in assay [1] of 163. The results for the Average survival time in the assay on Mus musculus [11] and in the assay with Mus musculus [9] were 13 days and 10 days, respectively. The “Max T/C” value in the assay filed under Mus musculus [6] is recorded as 141%.
For the compound `Cc1ccc(S(=O)(=O)N(C)NS(=O)(=O)c2ccc(Cl)cc2)cc1`, the “Average change in weight” value stood at 10% in the assay with Mus musculus [7], 3.7% in the assay with Mus musculus [4] and 6% in the assay on Mus musculus [10]. This compound gave a Relative activity in assay [1] of 126. Besides, the T/C in the assay with Mus musculus [5] is 188%; in the assay on Mus musculus [9] it was 121%. In the assay listed under Mus musculus [6], the “Max T/C” value is 188%.
